Source: publication PMC3299854 (Neurobiology of Disease, 2012)
“Also recorded” adds a separate entry of the source. Read-outs that look alike come from different tables or passages of the source.

Columns and labels:
[1] = test system: NMDAR; experiment: NMDA-induced increase in [Ca2+]c, calcium imaging; assay type: cell-based, rat; conditions: for IC50: read-out: IC50, inhibition of NMDA-induced increases in [Ca2+]c
[2] = test system: cultured hippocampal neurons; assay type: cell-based, rat
[3] = test system: NCXrev (reverse Na+/Ca2+ exchanger); experiment: Gramicidin-induced; assay type: cell-based, rat; conditions: for efficacy of inhibition of gramicidin-induced increase in [Ca2+]c / IC50: 5 μM gramicidin; for efficacy of inhibition of gramicidin-induced increase in [Ca2+]c: 1 μM MK801, 50 μM memantine, 200 μM AP-5 (Fig. 3); for IC50: read-out: IC50, inhibition of gramicidin-induced increase in [Ca2+]c, bath with 5 μM nifedipine and 1 mM ouabain, Suppl. Fig. 6
[4] = test system: cultured hippocampal neurons; experiment: Glutamate-induced increase in [Na+]c, fluorescence imaging; assay type: cell-based, rat; conditions: 25 μM glutamate plus 10 μM glycine; for effect on glutamate-induced increase in [Na+]c: Sodium Green, 10 μM EIPA, 10 μM MK801; for effect on glutamate-induced increases in [Na+]c: SBFI, 1 μM MK801, 50 μM memantine, 200 μM AP-5
[5] = test system: cultured hippocampal neurons; experiment: Glutamate-induced plasma membrane depolarization; assay type: cell-based, rat; conditions: Annine-6plus; 25 μM glutamate plus 10 μM glycine; 1 μM MK801, 50 μM memantine, 200 μM AP-5
Summary of the method: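 Rat P1 hippocampal neurons, glia-free, 12–14 DIV, in standard NaCl bath (pH 7.4). Loaded with 4 μM Annine-6plus for 5 min at room temperature; excitation 480 nm, emission >570 nm; F480 expressed as F/F0. Inhibitors in 0.2% DMSO. 142 mM KCl substituted for NaCl at end for full depolarization. Depolarization shown as % resting potential over time; mean ± s.e.m., n=3.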

[6] = test system: NCXrev; experiment: NCXrev-mediated ion currents, voltage ramp whole-cell patch-clamp; assay type: cell-based, rat; conditions: 5 mM Ni2+, 10 μM KB-R7943, 10 μM MK801, 50 μM memantine, 50 μM AP-5
[7] = test system: NMDAR; experiment: NMDA-induced ion currents, whole-cell voltage-clamp; assay type: cell-based, rat
[8] = test system: cultured hippocampal neurons; experiment: NMDA-induced increase in [Na+]c; assay type: cell-based, rat; conditions: MK801 1 μM, memantine 10 μM, AP-5 20 μM; Suppl. Fig. 4
[9] = test system: cultured hippocampal neurons; experiment: NMDA-induced DCD, calcium imaging; assay type: cell-based, rat; conditions: 30 μM NMDA plus 10 μM glycine; MK801 1 μM, memantine 10 μM, AP-5 20 μM; Suppl. Fig. 3
[10] = test system: neurons; conditions: ref Levy and Lipton, 1990; cited from earlier work
[11] = test system: cultured hippocampal neurons; experiment: NMDA-induced plasma membrane depolarization; assay type: cell-based, rat; conditions: 30 μM NMDA plus 10 μM glycine; MK801 1 μM, memantine 10 μM, AP-5 20 μM; Suppl. Fig. 5
[12] = test system: forward mode of NCX; experiment: Forward mode of NCX; assay type: cell-based; conditions: authors' unpublished data
[13] = test system: cultured hippocampal neurons; conditions: CNQX 10–100 μM; ref Brustovetsky et al., 2011; cited from earlier work
[14] = test system: NMDAR; conditions: read-out: IC50, inhibition of NMDAR; ref Brustovetsky et al., 2011; cited from earlier work
[15] = rat cultured hippocampal neurons, Suppl. Fig. 1
[16] = whole-cell voltage-clamp, Suppl. Fig. 2

Row | SMILES | effect on glutamate-induced DCD [2] | effect on glutamate-induced increase in [Na+]c [4] | extent of inhibition of NMDA-induced increases in [Ca2+]c [1, 15] | IC50 [1, 15] [µM] | efficacy of inhibition of gramicidin-induced increase in [Ca2+]c [3] | IC50 [3] [µM] | effect on glutamate-induced plasma membrane depolarization [5] | effect on NCXrev-mediated ion currents [6] | effect on NMDA-induced ion currents [7, 16] | effect on [Na+]c elevated after NMDA application [8] | effect on DCD induced by NMDA [9] | effect on glutamate-induced increases in [Na+]c [4] | effect on plasma membrane depolarization induced by NMDA [11] | effect on forward mode of NCX [12] | further results
1 | CCN(c1nc(N)c(C(=O)NC(=N)N)nc1Cl)C(C)C [EIPA, 5-(N-ethyl-N-isopropyl)amiloride] | failed to prevent or attenuate | significantly attenuated |  |  |  |  |  |  |  |  |  |  |  |  | effect on NMDA-induced increase in [Ca2+]c ([1]; EIPA 10 μM, Suppl. Fig. 9): inhibited neither NMDAR nor NCXrev; effect on gramicidin-induced increase in [Ca2+]c ([3]; EIPA 10 μM, Suppl. Fig. 9): inhibited neither NMDAR nor NCXrev
2 | N[C@H](CCCP(=O)(O)O)C(=O)O [AP-5, D-(−)-2-Amino-5-phosphonopentanoic acid] | failed to prevent DCD; also recorded: failed to prevent or attenuate |  | completely inhibited | 2.2 ± 0.03 | much less efficacious | 2.8 ± 0.7 | nor prevented | practically without effect | inhibited NMDA-induced ion currents | significantly lowered | completely prevented DCD | neither attenuated | completely prevented |  | neuroprotection against glutamate excitotoxicity [10]: only moderately effective
3 | CC12CC3CC(C)(C1)CC(N)(C3)C2 [memantine] | completely prevented |  |  |  | very effectively inhibited | 17.1 ± 0.24 | nor prevented | inhibited |  | significantly lowered | completely prevented DCD | neither attenuated | completely prevented | not affected | extent of inhibition of NMDA-induced increases in [Ca2+]c [1]: completely inhibited; IC50 [1]: 3.6 ± 0.05 µM; effect on NMDA-induced ion currents [7]: inhibited NMDA-induced ion currents
4 | N#Cc1cc2[nH]c(=O)c(=O)[nH]c2cc1[N+](=O)[O-] [CNQX, 6-cyano-7-nitroquinoxaline-2,3-dione] |  |  |  |  |  |  |  |  |  |  |  |  |  |  | effect on glutamate-induced DCD [13]: had no effect
5 | N=C(N)SCCc1ccc(OCc2ccc([N+](=O)[O-])cc2)cc1 [KB-R7943] | failed to prevent DCD |  |  |  |  |  |  | strongly attenuated |  |  |  |  |  |  | IC50 [14]: 13.4 ± 3.6 µM
6 | C[C@]12N[C@H](Cc3ccccc31)c1ccccc12 [MK801] | completely prevented | failed to prevent or diminish | completely inhibited | 0.2 ± 0.04 | very effectively inhibited | 0.5 ± 0.08 | nor prevented | inhibited | inhibited NMDA-induced ion currents | significantly lowered | completely prevented DCD | neither attenuated | completely prevented | not affected | 
